Data set [1] can be described thus: Antiproliferative activity against human RPMI18226 cells after 48 hrs by SRB assay. The format is functional. To be noted: RPMI18226, 48 h. Background: The SRB assay estimates cell density from bound dye.
For another data set, the system named is K562. The experiment in a line: Antiproliferative activity against human K562 cells after 48 hrs by SRB assay. The data set is classed as functional. To be noted: K562, 48 h.
The next data set relates to HOP-62. Nature of the data set: Antiproliferative activity against human HOP62 cells after 48 hrs by SRB assay. The data set is classed as functional. The settings on record: HOP-62, 48 h.
The test system of a further data set is HCT-116. The experiment in a line: Antiproliferative activity against human HCT116 cells after 48 hrs by SRB assay. The settings on record: HCT-116, 48 h. The data set is classed as functional.
The next data set has as its system SF-539. The experiment in a line: Antiproliferative activity against human SF539 cells after 48 hrs by SRB assay. The format is functional. To be noted: SF-539, 48 h.
For another data set, the system named is COLO 205. The experiment in a line: Antiproliferative activity against human COLO205 cells after 48 hrs by SRB assay. The data set is classed as functional. To be noted: COLO 205, 48 h.
The next data set relates to UACC-62. Nature of the data set: Antiproliferative activity against human UACC62 cells after 48 hrs by SRB assay. The data set is classed as functional. To be noted: UACC-62, 48 h.
Data set [2] can be described thus: Antiproliferative activity against human OVACR3 cells after 48 hrs by SRB assay. The data set is classed as functional. The settings on record: OVACR3, 48 h.
The next data set has as its system IGROV-1. The experiment in a line: Antiproliferative activity against human IGROV1 cells after 48 hrs by SRB assay. The format is functional. To be noted: IGROV-1, 48 h.
The subject of another data set is SN12C. Nature of the data set: Antiproliferative activity against human SN12C cells after 48 hrs by SRB assay. The data set is classed as functional.
For another data set, the system named is UO-31. The experiment in a line: Antiproliferative activity against human UO31 cells after 48 hrs by SRB assay. To be noted: UO-31, 48 h. The data set is classed as functional.
A further data set relates to DU-145. The experiment in a line: Antiproliferative activity against human DU145 cells after 48 hrs by SRB assay. The data set is classed as functional. To be noted: DU-145, 48 h.
For the next data set, the system named is MCF7. The experiment in a line: Antiproliferative activity against human MCF7 cells after 48 hrs by SRB assay. The data set is classed as functional. The settings on record: MCF7, 48 h.
The target of data set [3] is T1, DNA topoisomerase 1 (Homo sapiens) (UniProt P11387).
T1 sequence (whole entry): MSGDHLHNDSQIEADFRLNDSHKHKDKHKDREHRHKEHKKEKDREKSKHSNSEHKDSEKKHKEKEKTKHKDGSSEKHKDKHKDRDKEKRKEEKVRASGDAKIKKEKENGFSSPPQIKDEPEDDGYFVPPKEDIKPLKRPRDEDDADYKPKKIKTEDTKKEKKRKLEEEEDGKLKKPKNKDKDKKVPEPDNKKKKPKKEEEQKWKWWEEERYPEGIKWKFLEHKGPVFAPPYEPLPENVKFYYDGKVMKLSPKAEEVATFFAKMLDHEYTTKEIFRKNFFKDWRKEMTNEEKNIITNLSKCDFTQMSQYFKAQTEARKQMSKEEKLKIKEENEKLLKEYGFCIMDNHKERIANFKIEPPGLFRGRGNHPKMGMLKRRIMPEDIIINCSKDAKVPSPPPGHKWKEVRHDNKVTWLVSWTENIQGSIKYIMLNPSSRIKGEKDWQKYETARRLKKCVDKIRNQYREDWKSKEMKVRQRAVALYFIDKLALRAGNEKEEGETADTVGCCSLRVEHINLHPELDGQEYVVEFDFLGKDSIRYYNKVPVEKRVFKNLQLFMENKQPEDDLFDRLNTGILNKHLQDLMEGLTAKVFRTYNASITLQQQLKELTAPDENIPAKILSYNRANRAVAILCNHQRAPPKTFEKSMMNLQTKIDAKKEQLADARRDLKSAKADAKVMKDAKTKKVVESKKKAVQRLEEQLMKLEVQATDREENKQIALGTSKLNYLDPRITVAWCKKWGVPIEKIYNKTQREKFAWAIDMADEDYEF
The experiment in a line: Inhibition of human topoisomerase 1 assessed as induction of DNA damage using 161 base-pair fragment form pBluescript SK(-) phagemid DNA substrate by DNA cleavage assay. Put shortly:
(§1)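 Baculovirus-purified human recombinant Top1 with 161 bp PvuII/HindIII fragment of pBluescript SK(-), 3'-end labeled at HindIII site with [α-32P]-dGTP by Klenow fill-in (~50 000 dpm/reaction). Incubated with drug, four 10-fold dilutions from 100 μM, 30 min at 22 °C. Stopped with 0.5% SDS (final), resolved on denaturing 16% polyacrylamide/7 M urea gels. Cleavage scored semiquantitatively.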

Data set [4] concerns the target T1, DNA topoisomerase 1 (Homo sapiens). Nature of the data set: Inhibition of human topoisomerase 1 assessed as induction of DNA cleavage at base-pair 97 using 161 base-pair fragment form pBluescript SK(-) phagemid DNA substrate by DNA cleavage assay. Put shortly: as §1
Data set [5] can be described thus: Solubility of the compound in dimethyl sulfoxide solvent. The format is physicochemical.
Data set [6] is described as follows: Solubility of the compound in methanol solvent. The format is physicochemical.
Data set [7] is described as follows: Solubility of the compound in chloroform solvent. The data set is classed as physicochemical.
For data set [8], the target named is T1, DNA topoisomerase 1 (Homo sapiens). Nature of the data set: Inhibition of human topoisomerase 1 assessed as induction of DNA cleavage at base-pair 119 using 161 base-pair fragment form pBluescript SK(-) phagemid DNA substrate by DNA cleavage assay. A digest of the protocol:
as §1

Active and inactive are the calls of the source. The rule behind the calls is not given here. A value given as a limit tells only on which side of the number the result lay.

For orientation: GI50 means the concentration at which growth is held to half of that of the control. The low end stands for more potent growth inhibition, the high end for less potent growth inhibition.

For `COc1cc2c3c(n(C)c(=O)c2cc1OC)-c1cc2c(cc1C3=O)OCO2`, the GI50 in [1] was over 100 µM; in the data set with K562 it was 6 µM; with HOP-62, 2.8 µM; with HCT-116, 11.5 µM; with SF-539, 1.7 µM; in the data set with COLO 205 it was over 100 µM. Moreover, the GI50 came out at 0.6 µM with UACC-62; 22.4 µM in [2]; 0.01 µM in the data set with IGROV-1; 25.7 µM in the data set with SN12C; 1.7 µM in the data set on UO-31; 4.8 µM in the data set with DU-145. For the same compound, in the data set on MCF7, the GI50 came to 1.9 µM.

Turning to `COc1cc2c(Cl)nc3c4ccccc4nc(Cl)c3c2cc1OC`, the inhibition entry in data set [3] was “inactive”.

Consider `COc1cc2c(OC)nc3c4ccccc4nc(OC)c3c2cc1OC`, for which, in data set [3], the inhibition entry was “inactive”.

Regarding `COc1cc2c(=O)n(C)c3c4ccccc4nc(Cl)c3c2cc1OC`, the inhibition entry in data set [4] and in [3] was “Active” in each case. Besides, the solubility entry in [5], in [6] and in data set [7] was “soluble” throughout.

For the compound `COc1cc2c(=O)n(CCCN3CCOCC3)c3c4ccccc4nc(Cl)c3c2cc1OC`, the inhibition result in data set [4], in [3] and in data set [8] was “Active” each time. In addition, the solubility result in data set [5], in data set [6] and in data set [7] was “soluble” each time. The GI50 in data set [1] came to 0.1 µM; with K562 it was 0.2 µM; in the data set on HOP-62, 4.7 µM; in the data set on HCT-116, 4.16 µM; in the data set with SF-539 it was 12.3 µM; with COLO 205, 0.33 µM. Besides, the GI50 with UACC-62 worked out at 6.8 µM; in data set [2], 6.3 µM; in the data set with IGROV-1 it was 0.03 µM; in the data set on SN12C, 13.2 µM; with UO-31, 0.02 µM; in the data set on DU-145, 10.5 µM. Moreover, the GI50 with MCF7 is 0.4 µM.

As for `COc1cc2c(=O)n(CCCO)c3c4ccccc4[nH]c(=O)c3c2cc1OC`, the inhibition result in data set [3] was “inactive”.

On to `COc1cc2c(=O)n(C)c3c4ccccc4[nH]c(=O)c3c2cc1OC`, for which the inhibition result in data set [3] was “inactive”.

On to `C=CCn1c(=O)c2cc(OC)c(OC)cc2c2c(=O)[nH]c3ccccc3c21`, for which, in [3], the inhibition entry is “inactive”.

The record behind these values is ChEMBL document CHEMBL1629450, “Design, synthesis, and evaluation of dibenzo[c,h][1,6]naphthyridines as topoisomerase I inhibitors and potential anticancer agents” (J Med Chem, 2010).
